Measurements: ChEMBL document CHEMBL4265929, “4-Hydroxy-1,2,3-triazole moiety as bioisostere of the carboxylic acid function: a novel scaffold to probe the orthosteric γ-aminobutyric acid receptor binding site” (Eur J Med Chem, 2018)

What was measured:
[1] = Ionization constant, pKa of the compound in KCl at pH 1.8 by potentiometric titration method; assay type: physicochemical
In short: (§1)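 Potentiometric titration of about 1 mM aqueous compound, ionic strength 0.15 M KCl. Solution acidified to pH 1.8 with 0.5 N HCl, then titrated with standardized 0.5 N KOH to pH 12.2 at 25 °C under argon. pKa taken as mean of four titrations.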

[2] = Displacement of [3H]muscimol from GABAA receptor in Sprague-Dawley rat brain synaptic membranes after 60 mins by Topcount scintillation counting method
In short: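 Synaptic membranes from male SPRD rat cortex and central hemispheres, washed four times (50 mM Tris-HCl pH 7.4, 48,000g, 4 °C). Membranes (70–80 µg protein) incubated with [3H]muscimol (5 nM final) and graded compound concentrations, 60 min, 0 °C. GF/C filtration, scintillation counting. Non-specific binding with 1.0 mM GABA. Triplicates, ≥3 experiments. IC50 converted to Ki (modified Cheng–Prusoff); mean pKi ± SEM.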

[3] = Ionization constant, pKa of the compound; assay type: physicochemical; in short: as §1
[4] = Ionization constant, pKa of the compound in methanol by diode array detection method; assay type: physicochemical

Row | pKi [2] | SMILES | pKa [1] | Ki [2] [µM] | pKa [3] | pKa [4]
1 |  | Cn1nc(O)c(CCN)n1 | 5.92 | > 100 |  | 
2 |  | Oc1cnn(C2CCNCC2)n1 | 6.36 | > 100 |  | 
3 |  | On1cc(C2CCNCC2)cn1 |  | 10 | 5.4 | 
4 | 5.62 | Oc1nnn(C2CCNCC2)c1Cc1ccc2ccccc2c1 |  | 2.4 |  | 
5 | 5.8 | Oc1nnn(C2CCNCC2)c1CCC(c1ccccc1)c1ccccc1 |  | 1.6 |  | 
6 |  | Oc1cc(C2CCNCC2)[nH]n1 |  | > 100 |  | 6.7
7 |  | Oc1nn(C2CCNCC2)nc1CCC(c1ccccc1)c1ccccc1 |  | > 100 |  | 
8 | 5.49 | Oc1nn(C2CCNCC2)nc1Cc1ccc2ccccc2c1 |  | 3.3 |  | 

Row | SMILES | pKi [2] | pKa [1] | Ki [2] [µM] | pKa [3] | pKa [4]
9 | NCCc1nsnc1O | 4.13 | 4.54 | 75 |  | 
10 | Oc1cn(C2CCNCC2)nn1 | 4.26 | 6.51 | 55 |  | 
